“And” between values parts separate entries of the source, which are not always exact repeats. Identical values can stand only once. Blank lines part the entries; values can stand above or below the molecule they belong to.
How the values were obtained:
Rattus norvegicus [1] = assay: Distribution of the [125I]-labeled compound in heart tissue of female Fischer 344 rat 5 min after intravenous administration. Value in the parentheses is ratio of distribution in heart and blood; assay type: ADME, organism-based; settings: in vivo
Procedure, shortened: (§1)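 Radioiodinated ([125I]) fatty acid formulated in 6% bovine serum albumin solution (10% EtOH), passed through a 0.22-µm filter, injected into a lateral tail vein of female Fischer 344 rats. Tissues taken at set times post-injection; radioactivity expressed as percent injected dose/g tissue (mean, range), with heart:blood ratio calculated from heart and blood values.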

Rattus norvegicus [2] = assay: Distribution of the [125I]-labeled compound in heart tissue of female Fischer 344 rat 120 min after intravenous administration. Value in the parentheses is ratio of distribution in heart and blood; assay type: ADME, organism-based; settings: in vivo, 2 h; procedure, shortened: as §1
Rattus norvegicus [3] = assay: Distribution of the [125I]-labeled compound in heart tissue of female Fischer 344 rat 4 hr after intravenous administration.; assay type: ADME, organism-based; settings: in vivo
Procedure, shortened: (§2)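 Tissues were sampled at the stated times after injection. Radioactivity is expressed as mean (range) percent injected dose/g tissue. Heart:blood ratios were calculated from these tissue values.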

Rattus norvegicus [4] = assay: Distribution of the [125I]-labeled compound in thyroid of female Fischer 344 rat 1 day after intravenous administration.; assay type: ADME, organism-based, Thyroid gland; settings: in vivo, 24 h; procedure, shortened: as §2
Rattus norvegicus [5] = assay: Ratio of the distribution of [125I]-labeled compound in heart/blood of female Fischer 344 rat 1 day after intravenous administration.; assay type: ADME, organism-based; settings: other tissue, 24 h; procedure, shortened: as §2
Rattus norvegicus [6] = assay: Ratio of the distribution of [125I]-labeled compound in heart/blood of female Fischer 344 rat 4 hr after intravenous administration.; assay type: ADME, organism-based; settings: other tissue; procedure, shortened: as §2
Rattus norvegicus [7] = assay: Distribution of the [125I]-labeled compound in heart tissue of female Fischer 344 rat 5 min after intravenous administration.; assay type: ADME, organism-based; settings: in vivo; procedure, shortened: as §2
Rattus norvegicus [8] = assay: Distribution of the [125I]-labeled compound in liver of female Fischer 344 rat 5 min after intravenous administration.; assay type: ADME, organism-based; settings: in vivo; procedure, shortened: as §2
Rattus norvegicus [9] = assay: Distribution of the [125I]-labeled compound in liver of female Fischer 344 rat 30 min after intravenous administration.; assay type: ADME, organism-based; settings: in vivo, 0.5 h; procedure, shortened: as §2
Rattus norvegicus [10] = assay: Distribution of the [125I]-labeled compound in blood of female Fischer 344 rat 1 hr after intravenous administration.; assay type: ADME, organism-based; settings: in vivo; procedure, shortened: as §2
Rattus norvegicus [11] = assay: Distribution of the [125I]-labeled compound in kidney of female Fischer 344 rat 30 min after intravenous administration.; assay type: ADME, organism-based; settings: in vivo, 0.5 h; procedure, shortened: as §2
Rattus norvegicus [12] = assay: Distribution of the [125I]-labeled compound in blood of female Fischer 344 rat 4 hr after intravenous administration.; assay type: ADME, organism-based; settings: in vivo; procedure, shortened: as §2
Rattus norvegicus [13] = assay: Ratio of the distribution of [125I]-labeled compound in heart/blood of female Fischer 344 rat 5 min after intravenous administration.; assay type: ADME, organism-based; settings: in vivo; procedure, shortened: as §2
Rattus norvegicus [14] = assay: Ratio of the distribution of [125I]-labeled compound in heart/blood of female Fischer 344 rat 1 hr after intravenous administration.; assay type: ADME, organism-based; settings: other tissue; procedure, shortened: as §2
Rattus norvegicus [15] = assay: Ratio of the distribution of [125I]-labeled compound in heart/blood of female Fischer 344 rat 2 hr after intravenous administration.; assay type: ADME, organism-based; settings: other tissue; procedure, shortened: as §2
Rattus norvegicus [16] = assay: Distribution of the [125I]-labeled compound in thyroid of female Fischer 344 rat 2 hr after intravenous administration.; assay type: ADME, organism-based, Thyroid gland; settings: in vivo; procedure, shortened: as §2
Rattus norvegicus [17] = assay: Distribution of the [125I]-labeled compound in lungs of female Fischer 344 rat 5 min after intravenous administration.; assay type: ADME, organism-based, Lung; settings: in vivo; procedure, shortened: as §2
Rattus norvegicus [18] = assay: Distribution of the [125I]-labeled compound in thyroid of female Fischer 344 rat 4 hr after intravenous administration.; assay type: ADME, organism-based, Thyroid gland; settings: in vivo; procedure, shortened: as §2
Rattus norvegicus [19] = assay: Distribution of the [125I]-labeled compound in liver of female Fischer 344 rat 2 hr after intravenous administration.; assay type: ADME, organism-based; settings: in vivo; procedure, shortened: as §2
Rattus norvegicus [20] = assay: Distribution of the [125I]-labeled compound in heart tissue of female Fischer 344 rat 1 hr after intravenous administration.; assay type: ADME, organism-based; settings: in vivo; procedure, shortened: as §2
Rattus norvegicus [21] = assay: Distribution of the [125I]-labeled compound in thyroid of female Fischer 344 rat 30 min after intravenous administration.; assay type: ADME, organism-based, Thyroid gland; settings: in vivo, 0.5 h; procedure, shortened: as §2
Rattus norvegicus [22] = assay: Distribution of the [125I]-labeled compound in lungs of female Fischer 344 rat 1 day after intravenous administration.; assay type: ADME, organism-based, Lung; settings: in vivo, 24 h; procedure, shortened: as §2
Rattus norvegicus [23] = assay: Distribution of the [125I]-labeled compound in lungs of female Fischer 344 rat 1 hr after intravenous administration.; assay type: ADME, organism-based, Lung; settings: in vivo; procedure, shortened: as §2
Rattus norvegicus [24] = assay: Distribution of the [125I]-labeled compound in thyroid of female Fischer 344 rat 5 min after intravenous administration.; assay type: ADME, organism-based, Thyroid gland; settings: in vivo; procedure, shortened: as §2
Rattus norvegicus [25] = assay: Distribution of the [125I]-labeled compound in heart tissue of female Fischer 344 rat 30 min after intravenous administration.; assay type: ADME, organism-based; settings: in vivo, 0.5 h; procedure, shortened: as §2
Rattus norvegicus [26] = assay: Distribution of the [125I]-labeled compound in kidney of female Fischer 344 rat 2 hr after intravenous administration.; assay type: ADME, organism-based; settings: in vivo; procedure, shortened: as §2
Rattus norvegicus [27] = assay: Distribution of the [125I]-labeled compound in kidney of female Fischer 344 rat 1 day after intravenous administration.; assay type: ADME, organism-based; settings: in vivo, 24 h; procedure, shortened: as §2
Rattus norvegicus [28] = assay: Distribution of the [125I]-labeled compound in heart tissue of female Fischer 344 rat 1 day after intravenous administration.; assay type: ADME, organism-based; settings: in vivo, 24 h; procedure, shortened: as §2
Rattus norvegicus [29] = assay: Distribution of the [125I]-labeled compound in blood of female Fischer 344 rat 5 min after intravenous administration.; assay type: ADME, organism-based; settings: in vivo; procedure, shortened: as §2
Rattus norvegicus [30] = assay: Distribution of the [125I]-labeled compound in kidney of female Fischer 344 rat 1 hr after intravenous administration.; assay type: ADME, organism-based; settings: in vivo; procedure, shortened: as §2
Rattus norvegicus [31] = assay: Distribution of the [125I]-labeled compound in kidney of female Fischer 344 rat 5 min after intravenous administration.; assay type: ADME, organism-based; settings: in vivo; procedure, shortened: as §2
Rattus norvegicus [32] = assay: Distribution of the [125I]-labeled compound in liver of female Fischer 344 rat 4 hr after intravenous administration.; assay type: ADME, organism-based; settings: in vivo; procedure, shortened: as §2
Rattus norvegicus [33] = assay: Distribution of the [125I]-labeled compound in lungs of female Fischer 344 rat 30 min after intravenous administration.; assay type: ADME, organism-based, Lung; settings: in vivo, 0.5 h; procedure, shortened: as §2
Rattus norvegicus [34] = assay: Distribution of the [125I]-labeled compound in liver of female Fischer 344 rat 1 hr after intravenous administration.; assay type: ADME, organism-based; settings: in vivo; procedure, shortened: as §2
Rattus norvegicus [35] = assay: Distribution of the [125I]-labeled compound in thyroid of female Fischer 344 rat 1 hr after intravenous administration.; assay type: ADME, organism-based, Thyroid gland; settings: in vivo; procedure, shortened: as §2
Rattus norvegicus [36] = assay: Distribution of the [125I]-labeled compound in blood of female Fischer 344 rat 30 min after intravenous administration.; assay type: ADME, organism-based; settings: in vivo, 0.5 h; procedure, shortened: as §2
Rattus norvegicus [37] = assay: Distribution of the [125I]-labeled compound in blood of female Fischer 344 rat 1 day after intravenous administration.; assay type: ADME, organism-based; settings: in vivo, 24 h; procedure, shortened: as §2
Rattus norvegicus [38] = assay: Distribution of the [125I]-labeled compound in kidney of female Fischer 344 rat 4 hr after intravenous administration.; assay type: ADME, organism-based; settings: in vivo; procedure, shortened: as §2
Rattus norvegicus [39] = assay: Distribution of the [125I]-labeled compound in blood of female Fischer 344 rat 2 hr after intravenous administration.; assay type: ADME, organism-based; settings: in vivo; procedure, shortened: as §2
Rattus norvegicus [40] = assay: Distribution of the [125I]-labeled compound in heart tissue of female Fischer 344 rat 2 hr after intravenous administration.; assay type: ADME, organism-based; settings: in vivo; procedure, shortened: as §2
Rattus norvegicus [41] = assay: Distribution of the [125I]-labeled compound in liver of female Fischer 344 rat 1 day after intravenous administration.; assay type: ADME, organism-based; settings: in vivo, 24 h; procedure, shortened: as §2

SMILES: O=C(O)CCCCC[Te]CCCCCCCCC/C=C/I
Injected dose/g tissue (Rattus norvegicus [1]): 3.5%
Injected dose/g tissue (Rattus norvegicus [2]): 2.9%

SMILES: O=C(O)CCCCCCCCC[Te]CCCCC/C=C/I
Injected dose/g tissue (Rattus norvegicus [1]): 3.1%
Injected dose/g tissue (Rattus norvegicus [2]): 3.8%

SMILES: O=C(O)CCC[Te]CCCCCCCCCCC/C=C/I
Injected dose/g tissue (Rattus norvegicus [1]): 3.9%
Injected dose/g tissue (Rattus norvegicus [2]): 3.6%

SMILES: O=C(O)CCCCCCC[Te]CCCCCCC/C=C/I
Injected dose/g tissue (Rattus norvegicus [1]): 4.8%
Injected dose/g tissue (Rattus norvegicus [2]): 3.9%

Injected dose/g tissue (Rattus norvegicus [3]): 0.94%
Injected dose/g tissue (Rattus norvegicus [4]): 350%
Heart/blood ratio (Rattus norvegicus [5]): 4.8
Heart/blood ratio (Rattus norvegicus [6]): 3.5
Injected dose/g tissue (Rattus norvegicus [7]): 3.17%
Injected dose/g tissue (Rattus norvegicus [8]): 8.65%
Injected dose/g tissue (Rattus norvegicus [9]): 7.81%
Injected dose/g tissue (Rattus norvegicus [10]): 0.28%
Injected dose/g tissue (Rattus norvegicus [11]): 0.7%
Injected dose/g tissue (Rattus norvegicus [12]): 0.27%
ratio (Rattus norvegicus [13]): 10.6 and 6.7
Heart/blood ratio (Rattus norvegicus [14]): 7.6
Heart/blood ratio (Rattus norvegicus [15]): 6.6
Injected dose/g tissue (Rattus norvegicus [16]): 61%
Injected dose/g tissue (Rattus norvegicus [17]): 1.02%
Injected dose/g tissue (Rattus norvegicus [18]): 153%
Injected dose/g tissue (Rattus norvegicus [19]): 4.04%
Injected dose/g tissue (Rattus norvegicus [20]): 2.09%
Injected dose/g tissue (Rattus norvegicus [21]): 20.88%
Injected dose/g tissue (Rattus norvegicus [22]): 0.59%
Injected dose/g tissue (Rattus norvegicus [23]): 0.82%
Injected dose/g tissue (Rattus norvegicus [24]): 9.29%
Injected dose/g tissue (Rattus norvegicus [25]): 2.69%
Injected dose/g tissue (Rattus norvegicus [26]): 0.63%
Injected dose/g tissue (Rattus norvegicus [27]): 0.32%
Injected dose/g tissue (Rattus norvegicus [28]): 0.32%
Injected dose/g tissue (Rattus norvegicus [29]): 0.3%
Injected dose/g tissue (Rattus norvegicus [30]): 0.62%
Injected dose/g tissue (Rattus norvegicus [31]): 0.82%
Injected dose/g tissue (Rattus norvegicus [32]): 3.08%
Injected dose/g tissue (Rattus norvegicus [33]): 1.03%
Injected dose/g tissue (Rattus norvegicus [34]): 4.83%
Injected dose/g tissue (Rattus norvegicus [35]): 27.18%
Injected dose/g tissue (Rattus norvegicus [36]): 0.4%
Injected dose/g tissue (Rattus norvegicus [37]): 0.07%
Injected dose/g tissue (Rattus norvegicus [38]): 0.55%
Injected dose/g tissue (Rattus norvegicus [39]): 0.28%
Injected dose/g tissue (Rattus norvegicus [40]): 1.72%
Injected dose/g tissue (Rattus norvegicus [41]): 0.6%
SMILES: O=C(O)CCCCCCCCCCCCCCC/C=C/I

SMILES: O=C(O)CCCCCCCCCCC[Te]CCC/C=C/I
Injected dose/g tissue (Rattus norvegicus [1]): 1.5%
Injected dose/g tissue (Rattus norvegicus [2]): 1%
